Neddylation inh: blocks human cullin neddylation; P61081+Q13564; TR-FRET cullin neddylation, biochemical; calls only at 25 µM; actives 0.58% (n = 360,000); AID 651699; in the data active means inhibition above about 36%
proKLK7 act: activates the human kallikrein-7 zymogen | actives 0.9% (n = 370,000) | activation, % at 7 µM | purified proKLK7, EDANS-DABCYL substrate fluorescence; 100% is mature enzyme control, 0% vehicle | AID 652039 | P49862;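 active means activation above the mean of all tested compounds plus 3 SD, computed per campaign excluding outliers beyond control limits, cut at about 13% in these data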
Target sequence (P49862 whole entry, looked up): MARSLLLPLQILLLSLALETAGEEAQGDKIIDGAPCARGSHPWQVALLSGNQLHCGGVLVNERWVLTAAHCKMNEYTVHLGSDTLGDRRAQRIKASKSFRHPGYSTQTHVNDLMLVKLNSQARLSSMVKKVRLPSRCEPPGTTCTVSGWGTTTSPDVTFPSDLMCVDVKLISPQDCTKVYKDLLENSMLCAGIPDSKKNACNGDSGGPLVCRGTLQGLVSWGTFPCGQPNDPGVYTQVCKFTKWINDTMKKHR
proCasp3 act: activators of human procaspase-3; recombinant procaspase-3 D3A, Ac-DEVD-pNA absorbance 405 nm; AID 463141; actives 0.11% (n = 330,000); activation, % at 8.5 µM;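 active means activation above the mean of all tested compounds plus 3 SD, cut at about 21% in these data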;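 further: 0% = DMSO alone and 100% = DMSO wells spiked with extra 5 µM PC-3 D3A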
Target sequence (P42574 whole entry D9A/D28A/D175A): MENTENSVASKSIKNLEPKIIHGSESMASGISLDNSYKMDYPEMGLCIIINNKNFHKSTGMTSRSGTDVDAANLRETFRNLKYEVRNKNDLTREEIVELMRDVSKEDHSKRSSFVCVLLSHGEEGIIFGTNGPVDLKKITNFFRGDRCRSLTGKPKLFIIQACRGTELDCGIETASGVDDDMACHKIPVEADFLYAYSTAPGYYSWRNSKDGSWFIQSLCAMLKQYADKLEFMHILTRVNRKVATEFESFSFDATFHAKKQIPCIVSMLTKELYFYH
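Assay system – Procaspase-3 D3A mutant, all three cleavage aspartates alanine · Controls – DMSO-only low control, 5 µM PC-3 D3A high control · Schedule – 1 h compound preincubation, 2 h substrate hydrolysis at 25 °C · Signal – 405 nm absorbance of p-nitroaniline, reads at 0 and 120 min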
procasp7 counter: counter-screen for procaspase-3 activators: activators of human procaspase-7; recombinant procaspase-7, Ac-DEVD-pNA absorbance 405 nm; D23A/D198A/D206A triple mutant, cannot self-cleave; scale: DMSO 0, 5 µM enzyme 100; activation, % at 8.5 µM; actives 0.093% (n = 330,000); AID 463210;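 active means percent activation above the screen-wide mean plus 3 SD, cut at about 25% in these data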
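Detection: p-Nitroaniline absorbance at 405 nm, read at 0 and 120 min; system: Uncleavable procaspase-7 mutant enzyme; evaluation: % activation from two-timepoint absorbance difference, scaled to controls; times: 1 h enzyme–compound preincubation and 2 h substrate reaction, both 25 °C; buffer or medium: Zinc-free HEPES pH 7.4 with 300 mM NaCl, 0.01% Triton X-100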
proCasp7 act trip: counter-screen: procaspase-7 (human) activation in triplicate; shares compounds with proCasp3 act; recombinant procaspase-7, Ac-DEVD-pNA absorbance; asp23/198/206-to-Ala mutant, cannot self-cleave; activation, % at 8.5 µM; 210 tested, under 10 active; AID 488941;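 active means mean activation above a set limit taken from an earlier procaspase-7 screen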;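 further: 0% = DMSO wells and 100% = DMSO plus 5 µM procaspase-7 enzyme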
procasp3 conf: confirmation of human procaspase-3 activators; shares compounds with proCasp3 act; recombinant PC-3 D3A, Ac-DEVD-pNA absorbance 405 nm; 100% is higher-enzyme control; activation, % at 8.5 µM; actives 10% (n = 210);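 active means mean activation above a set limit carried over from the earlier primary screen, cut at about 22% in these data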
Numbers without * were called inactive; i = inactive; . = no result given; + = active, no number. Only some compounds are listed: those with a hit (about 1.6% of all), similar ones and a draw of the others.

SMILES | Neddylation inh | proKLK7 act | proCasp3 act | procasp7 counter | proCasp7 act trip | procasp3 conf
CC(C)(C)S(=O)N1Cc2cc(C(=O)NCC(F)(F)F)nc(-c3cccc(-c4cccc(F)c4)c3)c2[C@H]1CCO (stereo not given in full) | i | 0 | . | . | . | .
O=C(O)CCc1ccc(-c2ccc(F)cc2)n1CC(=O)O | i | -3 | -10 | -8 | . | .
COc1ccc(CCNC(=O)Nc2ccc3c(c2)c(=O)n(C)n3Cc2ccc(F)cc2)cc1OC | . | 12 | . | . | . | .
CCc1ccc(N2CCN(C(=O)N3CCOCC3)CC2)cc1 | i | 1 | 24* | 11 | 3 | 5
[O-][n+]1onc2c1C(N1CCOCC1)CCC2N1CCOCC1 (stereo not given) | i | 0 | 68* | 11 | 4 | 5
CCOC(=O)C1CCCN(c2cc(C)nc3cc(-c4ccc(Cl)cc4)nn23)C1 (stereo not given) | . | -1 | 2 | -14 | . | .
Cc1cc(N)ccc1-n1nc2ccccc2n1 | i | -1 | 2 | 9 | . | .
CCc1ccc(CN(C)C(=O)c2cc(COc3cccc4cnccc34)on2)cc1 | i | -1 | -2 | 6 | . | .
CCCNC(=O)c1ccc2c(=O)c(O)c(-c3ccc(C)cc3)[nH]c2c1 | . | -270 | 100* | 20 | 21 | 29*
C=CCn1c(N2CCCC2)nc2c1c(=O)[nH]c(=O)n2C | i | 0 | -7 | 10 | . | .
CCN(CC)c1ccc(/C=N/NC(=S)NCc2ccco2)cc1 | . | -19 | 27* | 14 | 2 | 31*
Cc1c(C#N)c(=O)oc2ccc3ccccc3c12 | i | -184 | 26* | 19 | -22 | -12
O=C1c2ccccc2NC(c2ccc(O)c(O)c2)N1c1ccccc1Cl (stereo not given) | + | 6 | 1 | 4 | . | .
COc1cc2c3nnc(-c4ccc(F)cc4)c-3cn(Cc3ccccc3)c2cc1OC | . | 29* | 1 | 11 | . | .
C#CCn1c2ccccc2c2nc3ccccc3nc21 | i | 1 | 8 | -3 | . | .
CCOC(=O)C1(CCCc2ccccc2)CCN(C(=O)c2cc(C)nn2CC)CC1 | i | 0 | 23* | -11 | 3 | 5
Cc1ccc(-c2nc3ccccc3n2C)o1 | i | -1 | -9 | -5 | . | .
CCS(=O)(=O)Nc1ccc(C2=NN(C(=O)c3ccco3)C(c3ccco3)C2)cc1 (stereo not given) | i | -1 | 1 | -2 | . | .
Cc1cc(=O)oc2n[nH]c(-c3ccccc3)c12 | . | 1 | -1 | -8 | . | .
Cc1c(C)c2ccc(OC(C)C(=O)NCc3ccccn3)cc2oc1=O (stereo not given) | . | -8 | 23* | -7 | 2 | 6
COC(=O)c1ccccc1NCc1cc(=O)oc2cc(O)c(O)cc12 | . | -37 | 53* | 18 | 10 | 53*
COc1cccc(-c2ccc(C#N)c(=O)[nH]2)c1 | + | -38 | -3 | -2 | . | .
CCCCc1cc(=O)oc2cc(C)cc(OCC(=O)O)c12 | . | 12 | -6 | -4 | . | .
COC(=O)[C@]12C[C@H](CC(=O)NCc3cccc(C(F)(F)F)c3)C(=O)N(Cc3ccco3)C1=C[C@H](C1CCCC1)O[C@@H]2C | . | 1 | . | . | . | .
COc1cccc(OCCN2CCN(c3ncnc4c3cnn4-c3ccccc3)CC2)c1 | i | 0 | 27* | 3 | 3 | 2
SMILES | Neddylation inh | proKLK7 act | proCasp3 act | procasp7 counter | proCasp7 act trip | procasp3 conf
COC(=O)c1nc(NC(=O)c2cc(OC)c(OC)c(OC)c2)n[nH]1 | i | 0 | 8 | 6 | . | .
COc1ccccc1CNC(=O)CS(=O)Cc1nc(-c2ccccc2C)oc1C (stereo not given) | i | 0 | 73* | -3 | -6 | 1
CC(C)=CCc1cc(-c2oc3cc(O)cc(O)c3c(=O)c2O)ccc1O | i | -1 | 22* | 12 | 3 | 1
CC1Cc2c([nH]c3ccccc23)C(=O)N1 (stereo not given) | + | 1 | 9 | 8 | . | .
CCSC1=C(C#N)C(c2ccc3c(c2)OCO3)C2=C(CCCC2=O)N1 (stereo not given) | i | 1 | 5 | -2 | . | .
Cc1cc(OC(=O)c2ccc(Cl)cc2Cl)c([N+](=O)[O-])c(=O)[nH]1 | i | 0 | 89* | 1 | -8 | 0
CCCCN(C(=O)CSCC(=O)Nc1cccc(C)c1)c1c(N)n(Cc2ccccc2)c(=O)[nH]c1=O | i | 0 | 24* | 2 | 1 | 3
Nc1cc(Oc2ccc(Cl)cc2Cl)nc(N)n1 | i | 0 | 2 | -2 | . | .
O=c1cc(CN2CCOCC2)c2ccc(O)c(O)c2o1 | i | 2 | -24 | -32 | . | .
CN(C)C(CNC(=O)c1ccc2c(=O)n(-c3ccccc3F)c(=S)[nH]c2c1)Cc1ccccc1 (stereo not given) | i | 1 | 3 | 5 | . | .
COc1ccc(-c2nc3ccc(N4CCCC4)cc3c(=O)[nH]2)cc1OC | . | -40 | 31* | -5 | -20 | -10
CC1(C)CC(=O)C=C(c2ccccc2-c2ccc3c(c2)OCO3)C1=O | . | 0 | . | . | . | .
Oc1ccc(N=Cc2ccc(-c3cccs3)s2)cc1 | . | -87 | 35* | 24 | -22 | -12
COc1ccc(CC(=O)Nc2ccc(-c3cn4ccccc4n3)cc2)cc1 | i | -5 | -3 | -2 | . | .
COc1ccc(C2=NC(=O)/C(=C\c3cc(OC)c(OC)c(OC)c3)O2)cc1 | i | -1 | 26* | 23 | 27* | 33*
O=C(Nc1ccccn1)Nc1ccccc1Cl | i | 0 | 0 | -3 | . | .
O=C(OC12CCCN(C1)/C(=C/c1cccc(Cl)c1)C2)C1CCCC1 (stereo not given) | . | -1 | . | . | . | .
CC(=O)c1cccc(CN2CCC(CO)(CCOc3ccccc3)CC2)c1 | i | 1 | -6 | 2 | . | .
COc1cc(OC)cc(-c2sc3ccc(OC)cc3c2C#CCO)c1 | i | -5 | -8 | 6 | . | .
N#Cc1c(-c2ccccc2Cl)c2c([nH]c1=O)-c1ccccc1OC2 | . | 10 | 26* | 4 | -21 | -14
COc1ccc(CNS(=O)(=O)c2cc3c(cc2Br)CC(C)N3C(C)=O)cc1 (stereo not given) | . | 0 | . | . | . | .
CCOc1ccc(C(=O)C[n+]2ccc(C(=O)NCc3ccccc3)cc2)cc1 | i | -1 | 33* | 7 | 5 | 7
Cc1ccc(-c2cc(C(=O)NCCCN3CCCC3)c3ccccc3n2)cc1C | . | 9 | 7 | -3 | . | .
Cc1cc2c3nonc3ccc2n1-c1ccccc1 | . | -4 | 25* | 20 | -22 | -13
OC[C@@H]1CN(Cc2ccc(Cl)cc2)C[C@H](n2cnc3c(Nc4ccccc4)ncnc32)O1 | + | 0 | . | . | . | .
CCN(C(=O)c1cnc(OC)cc1C(F)(F)F)c1ccc(Cl)cc1 | i | 0 | 27* | -4 | 3 | 5
COC(=O)c1cc(OC)c(OC)c(OC)c1[N+](=O)[O-] | i | 0 | 2 | 8 | . | .

Assay outcomes (PubChem)
